Active and inactive are the calls of the source.
What was measured:
[1] = system: Rattus norvegicus; test: Antihyperalgesic activity in Sprague-Dawley rat assessed as lesioned paw pressure threshold at 30 ug/kg, icv after 45 mins; format: functional
Procedure, shortened: (§1)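 Sciatic nerve-ligated (chronic constriction injury, Bennett–Xie) male Sprague–Dawley rats, 150–200 g, dosed i.c.v.; saline served as vehicle. Paw withdrawal threshold (g) of the lesioned paw was read by analgesimeter before dosing and at 30, 45 and 60 min, max force 240 g. Baseline outliers (<40 g, >75 g) were excluded. Mean ± SEM of 8–14 rats; ANOVA with Fisher PLSD.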

[2] = system: Rattus norvegicus; test: Antihyperalgesic activity in Sprague-Dawley rat assessed as lesioned paw pressure threshold at 30 ug/kg, icv after 60 mins; format: functional; procedure, shortened: as §1
[3] = system: Rattus norvegicus; test: Antihyperalgesic activity in Sprague-Dawley rat assessed as lesioned paw pressure threshold at 30 ug/kg, icv after 30 mins; format: functional; procedure, shortened: as §1
[4] = system: Rattus norvegicus; test: Analgesic activity against nerve injury-induced hyperalgesia in Sprague-Dawley rat assessed as increase in lesional paw pressure threshold at 10 mg/kg, po after 30 to 60 mins; format: functional, organism-based; set-up: dose 10 mg/kg
Procedure, shortened: (§2)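 Male Sprague–Dawley rats (150–200 g) given a chronic constriction injury: loose ligatures on the right common sciatic nerve (Bennett–Xie), under chloral hydrate anaesthesia. Oral dosing. Analgesimeter paw pressure; withdrawal force in g recorded before and 30, 45, 60 min after dosing, cut-off 240 g. Rats below 40 g or above 75 g at baseline were excluded. Mean ± SEM, 6–11 rats; ANOVA with Fisher PLSD.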

[5] = system: Rattus norvegicus; test: Analgesic activity against streptozotocin-induced hyperalgesia in Sprague-Dawley rat assessed as increase in paw mechanical threshold at 50 mg/kg, po; format: functional, organism-based; set-up: dose 50 mg/kg
Procedure, shortened: (§3)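 Male Sprague–Dawley rats (150–200 g) were given streptozotocin 50 mg/kg ip and tested 21 days later. Oral dosing; paw pressure analgesimeter read as the force (g) at first struggling, before and at 30–60 min after dosing, cut-off 240 g. Rats below 40 g or above 75 g at baseline were excluded. Mean ± SEM, 9–10 rats; ANOVA with Fisher PLSD.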

[6] = system: Rattus norvegicus; test: Antihyperalgesic activity in Sprague-Dawley rat assessed as lesioned paw pressure threshold at 10 ug/kg, icv after 60 mins; format: functional; procedure, shortened: as §1
[7] = system: Rattus norvegicus; test: Antihyperalgesic activity in Sprague-Dawley rat assessed as lesioned paw pressure threshold at 10 ug/kg, icv after 30 mins; format: functional; procedure, shortened: as §1
[8] = system: Rattus norvegicus; test: Antihyperalgesic activity in Sprague-Dawley rat assessed as lesioned paw pressure threshold at 10 ug/kg, icv after 45 mins; format: functional; procedure, shortened: as §1
[9] = system: Rattus norvegicus; test: Neurotoxicity in Sprague-Dawley rat assessed as behavioural impairment at 100 mg/kg, po by rotarod test; format: toxicity, organism-based; set-up: dose 100 mg/kg, route oral; conditions: in vivo
Procedure, shortened: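 Rotarod motor incoordination test in male Sprague–Dawley rats: animals walk against the rotating drum for 30 s, and the readout is the number of falls in 30 s.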

[10] = system: Rattus norvegicus; test: Analgesic activity against streptozotocin-induced hyperalgesia in Sprague-Dawley rat assessed as increase in paw mechanical threshold at 100 mg/kg, po; format: functional, organism-based; set-up: dose 100 mg/kg; procedure, shortened: as §3
[11] = system: Rattus norvegicus; test: Analgesic activity against nerve injury-induced hyperalgesia in Sprague-Dawley rat assessed as increase in lesional paw pressure threshold at 30 mg/kg, po after 30 to 60 mins; format: functional, organism-based; set-up: dose 30 mg/kg; procedure, shortened: as §2
[12] = system: Rattus norvegicus; test: Analgesic activity against nerve injury-induced hyperalgesia in Sprague-Dawley rat assessed as increase in lesional paw pressure threshold at 50 mg/kg, po after 30 to 60 mins; format: functional, organism-based; set-up: dose 50 mg/kg
Procedure, shortened: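 Male Sprague–Dawley rats, 150–200 g, with chronic constriction injury (loose ligatures on right common sciatic nerve, chloral hydrate anaesthesia); oral dosing. Paw pressure analgesimeter measured withdrawal/first-struggle force (g) on lesioned and contralateral paws before and 30, 45, 60 min after dosing. Pre-dose scores below 40 g or above 75 g excluded; 240 g cutoff. Means of 6–11 rats; ANOVA with Fisher's PLSD.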

[13] = organism: Rattus norvegicus; test: Analgesic activity against streptozotocin-induced hyperalgesia in Sprague-Dawley rat assessed as increase in paw mechanical threshold; format: functional, organism-based
Procedure, shortened: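 Male Sprague–Dawley rats, 150–200 g, given streptozotocin 50 mg/kg ip and tested 21 days later; compound given orally at 30–100 mg/kg, with non-diabetic controls. Paw pressure analgesimeter recorded force (g) causing first struggle before and 30, 45, 60 min after dosing; 240 g cutoff. Means of 9–10 rats; ANOVA with Fisher's PLSD.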

[14] = system: Rattus norvegicus; test: Antihyperalgesic activity in Sprague-Dawley rat assessed as lesioned paw pressure threshold at 100 ug/kg, icv after 60 mins; format: functional; procedure, shortened: as §1
[15] = system: Rattus norvegicus; test: Antihyperalgesic activity in Sprague-Dawley rat assessed as lesioned paw pressure threshold at 100 ug/kg, icv after 30 mins; format: functional; procedure, shortened: as §1
[16] = system: Rattus norvegicus; test: Antihyperalgesic activity in Sprague-Dawley rat assessed as lesioned paw pressure threshold at 100 ug/kg, icv after 45 mins; format: functional; procedure, shortened: as §1
[17] = system: Rattus norvegicus; test: Antihyperalgesic activity in Sprague-Dawley rat assessed as lesioned paw pressure threshold at 500 ug/kg, icv after 45 mins; format: functional
Procedure, shortened: (§4)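 Male Sprague–Dawley rats, 150–200 g, with right sciatic nerve chronic constriction injury (Bennett–Xie). Compound given i.c.v. and withdrawal threshold (g) on lesioned and contralateral paws measured with an analgesimeter before dosing and at 30, 45, 60 min. Pre-dose scores outside 40–75 g excluded; 240 g maximum force. 8–14 rats per group; ANOVA with Fisher's PLSD.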

[18] = system: Rattus norvegicus; test: Antihyperalgesic activity in Sprague-Dawley rat assessed as lesioned paw pressure threshold at 500 ug/kg, icv after 30 mins; format: functional; procedure, shortened: as §4
[19] = system: Rattus norvegicus; test: Antihyperalgesic activity in Sprague-Dawley rat assessed as lesioned paw pressure threshold at 500 ug/kg, icv after 60 mins; format: functional; procedure, shortened: as §4

O=C1CCC2N1CC(=O)N2c1ccccc1 (stereo not drawn)
Activity [1]: 52.7 g
Activity [2]: 53.3 g
Activity [3]: 51.7 g

Cc1ccc(N2C(=O)CN3C(=O)CCC32)cc1 (stereo not drawn)
Activity [4]: inactive
Activity [5]: Active
Activity [6]: 45.4 g
Activity [7]: 54 g
Activity [8]: 57.4 g
Activity [9]: Non-toxic
Activity [10]: Active
Activity [11]: Active

Cc1ccccc1N1C(=O)CN2C(=O)CCC21 (stereo not drawn)
Activity [1]: 55.3 g
Activity [2]: 54.8 g
Activity [3]: 46.7 g

N#Cc1cccc(N2C(=O)CN3C(=O)CCC32)c1 (stereo not drawn)
Activity [12]: Active
Activity [13]: Dose-dependent effect
Activity [1]: 55.4 g
Activity [9]: Non-toxic
Activity [2]: 46.8 g
Activity [3]: 49.7 g

CC(C)c1cccc(N2C(=O)CN3C(=O)CCC32)c1 (stereo not drawn)
Activity [1]: 43.7 g
Activity [2]: 42.5 g
Activity [3]: 48.5 g

NCC1(CC(=O)O)CCCCC1 [GABAPENTIN]
Activity [1]: 43.5 g
Activity [2]: 46.1 g
Activity [3]: 46.3 g

Cc1cccc(C)c1NC(=O)CN1CCCC1=O [NEFIRACETAM]
Activity [1]: 49.5 g
Activity [2]: 47.6 g
Activity [3]: 46.7 g

O=C1CN2C(=O)CCC2N1 (stereo not drawn) [DIMIRACETAM]
Activity [14]: 39.2 g
Activity [15]: 41 g
Activity [16]: 42.8 g

Cc1cccc(N2C(=O)CN3C(=O)CCC32)c1 (stereo not drawn)
Activity [6]: 51.2 g
Activity [7]: 59.3 g
Activity [8]: 63.4 g

CC[C@@H](C(N)=O)N1CCCC1=O [LEVETIRACETAM]
Activity [17]: 52.1
Activity [18]: 51.8
Activity [19]: 49.3

N#Cc1ccc(N2C(=O)CN3C(=O)CCC32)cc1 (stereo not drawn)
Activity [12]: Active
Activity [6]: 58.2 g
Activity [7]: 59.4 g
Activity [13]: Dose-dependent effect
Activity [8]: 55.3 g
